# In ChEMBL document CHEMBL4513216, “Probing the Open Global Health Chemical Diversity Library for Multistage-Active Starting Points for Next-Generation Antimalarials” (ACS Infect Dis, 2020):
# Experiment: Toxicity liver stage against HepG2, at 10uM
# Format: cell-based
# Set-up: test concentration 10 uM, cell line HepG2-A16-CD81EGFP
# Details: human, HepG2-A16-CD81EGFP cells; read-out: INHIBITION
# In short: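 Uninfected HepG2-A16-CD81EGFP cells, 3 × 10^3 per well, 1536-well, plated on prespotted compound at 10 μM final, parasite-free screening media added to match infected plates; puromycin 10 μM positive, DMSO 0.5% negative; run in parallel with 48 h PbLuc assay at 37 °C, 5% CO2; viability by CellTiter-Glo luminescence, normalized to controls.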
row,Structure (SMILES),cytotoxicity at 10 µM [%]
1,COc1ccc(CC(C)Nc2cccc(F)c2)cc1 (stereo not drawn),5.82
2,O=c1c2ccccc2nc2n1C(CSc1ccc(F)cc1)CN2 (stereo not drawn),11.2
3,CN(C)c1nc(N)nc(CN2CCCC2c2ccsc2)n1 (stereo not drawn),-19.6
4,CNCc1cn(C[C@H]2CC3CCN2C[C@@H]3C(=O)Nc2ccccc2)nn1 (stereo partly drawn),-0.288
5,COCCNc1c(-c2ccc(C)cc2)c(=O)c1=O,-5.15
6,CCC(CC)NC(=O)c1cccnc1N1CCCC1c1ccccn1 (stereo not drawn),10.3
7,CC(=O)N1N=C(c2cccs2)OC1C(=O)NCCc1cccc(Cl)c1 (stereo not drawn),-1.66
8,O=C1CN(C(=O)c2cccc(C(F)(F)F)c2)CC(O)CN1CC1CC1 (stereo not drawn),-4.65
9,O=C1CC(c2ccc(O)cc2)c2c(c(C(=O)O)cn2-c2ccccc2)N1 (stereo not drawn),-4.99
10,CC(C)CNC(=O)c1cn(C)c(=O)c2ccccc12,1.28
11,O=C(Cc1noc(C(=O)NCCO)n1)Nc1cccc(C(F)(F)F)c1,8.9
12,Cn1cccc1C(O)CNC(=O)c1cccc(Cl)c1 (stereo not drawn),-1.94
13,Cc1ccsc1C(O)CNC(=O)Cc1ccc(S(=O)(=O)C(C)C)cc1 (stereo not drawn),-1.21
14,Cc1ccc(F)cc1S(=O)(=O)Nc1cnc(N2CCCC2)nc1,3.91
15,CCCC(=O)N1CCC2(CC1)CN(Cc1cccc(C)n1)C(=O)CO2,-5.05
16,Cc1nc(CN2CCC3(CCN(Cc4cnn(C)c4)C3)C2=O)cs1 (stereo not drawn),6.81
17,COCCn1c2c(ccc1=O)CCN(Cc1ccoc1)CC2,-134
18,O=C1CC(c2ccc(O)cc2)c2sc(C(=O)O)c(-c3ccccc3)c2N1 (stereo not drawn),-0.472
19,O=C(Nc1ccc(I)cc1C(=O)NCCN1CCOCC1)c1cccs1,-5.09
20,O=C(c1ccoc1)N1CCC2(CC1)C(=O)Nc1ccccc12,-13.6
21,Cc1ccc(N2CC3(CCN(C(=O)c4ccoc4)C3)C2)nn1,-11.6
22,Cc1cnc(C(=O)N2CCc3ncnc(C)c3CC2)cn1,-6.51
23,CNC(=O)[C@@]12CCCN(c3ncccn3)[C@@H]1CN(C(=O)NC(C)C)C2,0.614

row,Structure (SMILES),cytotoxicity at 10 µM [%]
1,Cc1nc(N2CCN(c3ccccc3)CC2)c2c(n1)c(C)nn2C,7.8
2,CCn1nc(C)c2nn(CC(=O)NC3CCSCC3)cc21,-3.57
3,Cc1nc(N2CCCCC2)ncc1-c1cc(O)nc(N2CCCCC2)n1,11.8
4,O=C(C1CCCCC1)N1CCCC([C@@H]2C[C@H](C(F)F)n3ncnc3N2)C1 (stereo partly drawn),1.4
5,Cc1ccnc(C2CN(c3ncccn3)C2)n1,2.55
6,Cc1c(-c2cc(C(=O)N3CCc4ncc(Cl)cc4C3)on2)cnn1C,-3.07
7,C[S+]([O-])CCNC(=O)N1CCSC2(CCCCC2)C1 (stereo not drawn),-0.363
8,CC(C)(C)NC(=O)CNc1ccc(Br)cn1,-2.81
9,O=S(=O)(CCO)CCc1ccccc1Cl,7.21
10,CCC(O)(CNCc1cc[nH]n1)c1ccc(Br)cc1 (stereo not drawn),2.69
11,CN1N=C(c2nc(Cc3cccc(Br)c3)no2)CCC1=O,-6.09
12,CC(C)CC(NC(=O)CN(C)c1cnccn1)c1cccs1 (stereo not drawn),2.84
13,CC(C)Cc1noc(CN2CCC(C(=O)NCC3CCCO3)CC2)n1 (stereo not drawn),3.13
14,Cc1occc1CNc1ncccc1S(N)(=O)=O,-149
15,Cc1cc(CNS(C)(=O)=O)ccc1N(C)C,-11.5
16,CCc1cnccc1C(=O)Nc1ccc(C(N)=O)nc1,5.44
17,COc1ccc(C)nc1NC(=O)CCc1c(C)nn(C)c1C,0.918
18,Cc1cc(N2CCCCC2)c(C#N)c(C)n1,-6.16
19,Cc1csc(-c2cccc(NC(=O)NCC(C)(C)C(N)=O)c2)n1,-4.25
20,COC(=O)C1CN(Cc2nc(-c3ccccc3)cs2)C[C@@H](C)O1 (stereo partly drawn),-0.227
21,CCN1CCCC1CNC(=O)CCc1cccs1 (stereo not drawn),-9.09
22,CNC(=O)C(NC(=O)c1c(C)noc1C)c1ccc(F)c(F)c1 (stereo not drawn),-18.3
23,O=C(NCCCn1cccn1)N1CCCC1c1cccs1 (stereo not drawn),-2.39

row,Structure (SMILES),cytotoxicity at 10 µM [%]
1,Cc1cc(C)cc(CNCCS(=O)(=O)N2CCOCC2)c1,1.05
2,CCc1ncc2c(n1)CN(Cc1cnc(C)cn1)CC2,-7.51
3,CCCN1CCCN(c2ncccc2C(=O)N2CCCCC2)CC1,0.503
4,NC(=O)C1CCN(CCc2ccc(NCc3cccnc3)cc2)CC1,8.02
5,CC(C)c1cccc(CSc2nnc(Cn3cncn3)o2)n1,13
6,COc1cccc(CCCn2cnnc2[S+](C)[O-])c1 (stereo not drawn),-12.7
7,COc1ccsc1C(=O)Nc1cc(Cl)c(=O)n(C)c1,2.05
8,CN(C)c1nccc(N(C)C2CCCCC2)n1,-6.37
9,Cc1c(NCCOCC(F)(F)F)cccc1C(=O)N1CCCC1,-0.595
10,CNC(=O)C(NC(=O)c1nccn2ccnc12)c1ccc(F)c(F)c1 (stereo not drawn),-12.6
11,Cc1[nH]ccc1C(=O)Nc1cccc(CN2CCC(CO)CC2)c1,-9.37
12,COCc1nc(CNC2CCCC(C)(C)C2)no1 (stereo not drawn),2.55
13,C[C@@H]1CN(c2ccc(Cl)cn2)C[C@@]1(O)C1CC1,-2.81
14,Cn1c(Cn2ccnc2)nnc1C1CCCN(c2ncccn2)C1 (stereo not drawn),-6.33
15,Cn1c(CCNC(=O)C2CCCN(C3CCOCC3)C2)n[nH]c1=O (stereo not drawn),2.12
16,O=C(NCCC1CCCCO1)c1cc(COc2ccccc2F)[nH]n1 (stereo not drawn),6.57
17,O=C(Nc1ccc2occc2c1)N1CCCC(O)(CO)CC1 (stereo not drawn),-0.735
18,CN(Cc1ncnn1C1Cc2ccccc2C1)C1CCS(=O)(=O)C1 (stereo not drawn),-2.14
19,Cc1nc(CC(C)C)cc(C(=O)N2C[C@@H](CN(C)C)[C@@H](CO)C2)n1,0.868
20,Cc1ncsc1CCN(C)C(=O)c1c(O)cccc1O,0.417
21,CN(CCNC(=O)c1cnc(-c2ccncc2)nc1)S(C)(=O)=O,5.23
22,Cc1nc2c(c(NCC3Cc4ccccc4CN3C)n1)CCNCC2 (stereo not drawn),-9.08
23,CSc1cccc(CN(C)C(=O)Cn2ncc(N3CCCC3)cc2=O)c1,-2.01

row,Structure (SMILES),cytotoxicity at 10 µM [%]
1,CC(C)c1ccn(C2(C(=O)O)CCN(c3cc(C(N)=O)ccn3)CC2)n1,1.71
2,CCN(CC)CCn1cnc(-c2ccccc2)c1-c1ncc[nH]1,4.03
3,CCc1nc(N2CCN(CCOC)CC2)c2cnn(C)c2n1,0.363
4,O=C(N1CCC(OCc2ccccn2)CC1)C1(c2ccc(F)cc2)CC1,0.178
5,COc1cc(C)ccc1S(=O)(=O)N1CC[C@](C)(O)[C@H](C)C1,7.52
6,Cc1cccc(OC2CN(C(=O)C3CC(=O)N(C(C)(C)C)C3)C2)c1 (stereo not drawn),4.4
7,C[C@@H]1CN(c2cccnn2)CC[C@@]1(O)C1CCOCC1,2.72
8,O=C(O)[C@@H]1CN(C2CCOCC2)C[C@H]1C1CC1,-160
9,COc1cc(-n2cc(CCO)cn2)ccc1NC(C)=O,9.81
10,CCc1cc(NCCCOC2CCN(C)CC2)ncn1,-8.34
11,Cn1c(CN2CCCCC2)nnc1C1CCN(c2nccc(N)n2)CC1,-7.98
12,Cc1ccccc1CC1(C(=O)O)CCCN(c2ncnc3[nH]ccc23)C1 (stereo not drawn),3.63
13,COc1ccc(Oc2cccc(C#N)n2)cc1CN1CCCC1,-1.86
14,Cc1cccc(C(=O)N2CCCCC2c2ccc(CN(C)C)cc2)n1 (stereo not drawn),-19.5
15,O=S1(=O)C[C@@H]2[C@H](C1)N(Cc1cc(Cl)cc(Cl)c1)CCN2CC1CC1,27.6
16,CC1CCCCN1Cc1ccc(-c2ccccc2C(=O)O)cc1 (stereo not drawn),6.74
17,COc1cc(CNC(C)Cn2cccn2)cc(OC)c1 (stereo not drawn),0.681
18,COc1ccc(CNCC2CNc3ccnn3C2)cn1 (stereo not drawn),-3.84
19,CCn1cnnc1C1CCN(C(=O)c2ccc(Cl)cc2OC)CC1,-1.94
20,COCCN1CCC(NCc2c(F)cccc2F)C1 (stereo not drawn),-5.95
21,CCC(O)CN1CCN(C(=O)CCc2c(C)noc2Cl)CC1 (stereo not drawn),-8.89
22,Cc1noc(NC(=O)c2ccc(F)cc2)n1,-0.481
23,CCc1nc(CN2CCCN(C(=O)c3ccnc(C)n3)CC2)cs1,-13.4

row,Structure (SMILES),cytotoxicity at 10 µM [%]
1,O=C(c1sccc1Br)N(Cc1cccnc1)C1CC1,-4.07
2,Cc1cc(NC(=O)NCC(O)COc2ccccc2)n(C)n1 (stereo not drawn),-3.19
3,c1ncn(CC2CN(CC3CCCCC3)CCO2)n1 (stereo not drawn),-14.8
4,Cn1nc(C(=O)N2CCCC(n3cncn3)C2)ccc1=O (stereo not drawn),-17.4
5,COc1cccc(CCNCc2c(C)nn(C)c2N(C)C)c1,-1.6
6,COc1ccc(-c2cnc(CN3CCn4c(C)nnc4C3)o2)cc1,-13.5
7,Cc1nnc2n1CCN(CCS(=O)(=O)c1ccccc1)C2,-9.7
8,CCc1nnc(CN2CCCC(c3cc(C(F)(F)F)[nH]n3)C2)o1 (stereo not drawn),6.88
9,CSc1ccsc1C(=O)N1CCN(CC(C)(C)O)CC1,-3.22
10,Cc1cnn(CC2CCCCN2C(=O)c2ccnc(N(C)C)c2)c1 (stereo not drawn),3.3
11,CCCNCc1ccc(OCc2ccc3c(c2)OCCO3)cc1,3.49
12,CC(C)[C@H](N)c1nnc(SCC(=O)Nc2ccc(Br)cc2)o1,-5.15
13,O=C(NCc1ccco1)[C@H]1COC[C@H]2CN(Cc3ccoc3)C[C@H]21,-70.4
14,Cc1nc(C)n(CC2CN(Cc3cccnc3)Cc3nccn3C2)n1 (stereo not drawn),-141
15,O=C(C1CCOC1)N1CCC2(CC1)CN(c1ncccn1)CCO2 (stereo not drawn),-73.2
16,Cc1ccccc1N1CC2(CCN(Cc3nccn3C)C2)CC1=O (stereo not drawn),-81.3
17,CC(C)(C)c1cc(=O)[nH]c(C2(N)CCCCC2)n1,16.5
18,CN(C)C(=O)CN1C[C@H]2CC[C@@H](C1)N(C(=O)Cc1ccccc1Cl)C2,-11.2
19,CNc1nc2cn(C3CC(C)(C)NC(C)(C)C3)c(=O)c-2c[nH]1,12
20,Cc1cccc(-n2cc3[nH]c(=O)n(Cc4cccc(F)c4)n3c2=O)c1,1.79
21,N#Cc1ccccc1CN1C[C@H]2CC[C@@H](C1)N(CC1CC1)C2=O,-11.4
